Our source for the EC50, RCI and ED50 values is ChEMBL document CHEMBL1133773, “Characterization of a novel analogue of 1alpha,25(OH)(2)-vitamin D(3) with two side chains: interaction with its nuclear receptor and cellular actions” (2000).

Activity calls are given as the source filed them.

One test has as its system HL-60. Nature of the test: Inhibition of colony formation assays on HL-60 cells. The class given is functional. Conditions: Homo sapiens, read-out: ED50 (the source's name).
Another test concerns MCF7. Nature of the test: Inhibition of colony formation assays on MCF-7 cells. Type of test: functional. As to conditions: Homo sapiens, read-out: ED50 (the source's name). The gist of the method:
(§1)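 Soft agar clonal assay in six-well dishes with two layers: compound mixed into the 0.5% agar under layer, cells (1 × 10³/plate) in the 0.3% agar upper layer. Incubated 12 days at 37 °C in humidified 5% CO2. Colonies expressed as percent of untreated control plates. Triplicate plates per point, each experiment done at least three times; ED50 taken from dose-response curves.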

Test [1] deals with LNCaP. The experiment in a line: Inhibition of colony formation assays on LNCaP cells. The class given is functional. As to conditions: Homo sapiens, read-out: ED50 (the source's name). The gist of the method: as §1
The nature of test [2]: Effective dose for transcriptional activation in ROS 17/2.8 osteosarcoma cells. Conditions: Rattus norvegicus; read-out: ED50 (the source's name). The class given is functional.
In test [3] the target is T1, Vitamin D-binding protein (Homo sapiens) (UniProt P02774).
T1 sequence (whole entry): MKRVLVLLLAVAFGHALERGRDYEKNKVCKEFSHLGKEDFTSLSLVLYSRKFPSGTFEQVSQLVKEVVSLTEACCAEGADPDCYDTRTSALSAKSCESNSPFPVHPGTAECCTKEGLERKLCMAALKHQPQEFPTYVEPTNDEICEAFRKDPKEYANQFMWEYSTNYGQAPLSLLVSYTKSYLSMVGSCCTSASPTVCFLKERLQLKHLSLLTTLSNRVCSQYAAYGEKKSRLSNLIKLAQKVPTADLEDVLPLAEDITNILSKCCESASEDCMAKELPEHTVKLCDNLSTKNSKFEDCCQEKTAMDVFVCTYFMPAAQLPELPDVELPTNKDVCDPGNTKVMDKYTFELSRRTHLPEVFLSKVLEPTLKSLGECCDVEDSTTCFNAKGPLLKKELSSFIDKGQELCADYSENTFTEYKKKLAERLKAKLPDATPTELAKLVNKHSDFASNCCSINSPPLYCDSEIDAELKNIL
Nature of the test: Percentage binding to Human Vitamin D binding protein, relative competitive index (RCI). The gist of the method: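 Steroid competition assay with human DBP: increasing unlabeled ligand or 125D standard incubated 4 h at 4 °C with a fixed concentration of [³H]125D. Bound and free ligand separated by charcoal-dextran. RCI calculated relative to 125D, which is set at 100%.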

In test [4] the target is T2, Vitamin D3 receptor (Gallus gallus) (UniProt O42392).
T2 sequence (whole entry): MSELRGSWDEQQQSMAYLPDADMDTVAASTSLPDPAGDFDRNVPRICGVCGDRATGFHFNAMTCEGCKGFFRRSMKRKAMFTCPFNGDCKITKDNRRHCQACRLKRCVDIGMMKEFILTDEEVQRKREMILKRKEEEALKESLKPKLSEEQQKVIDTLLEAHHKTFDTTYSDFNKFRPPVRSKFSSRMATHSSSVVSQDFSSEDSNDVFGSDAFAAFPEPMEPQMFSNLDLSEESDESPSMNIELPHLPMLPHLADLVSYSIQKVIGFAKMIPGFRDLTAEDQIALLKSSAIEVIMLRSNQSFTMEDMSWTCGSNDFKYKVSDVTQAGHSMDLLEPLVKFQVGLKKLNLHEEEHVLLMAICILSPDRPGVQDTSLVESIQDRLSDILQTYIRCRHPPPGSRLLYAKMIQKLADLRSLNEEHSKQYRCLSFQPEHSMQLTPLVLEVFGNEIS
The experiment in a line: Percentage binding to chick intestinal vitamin D3 receptor, relative competitive index (RCI). The gist of the method: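 Competition binding to chick intestinal VDR: rising concentrations of competitor or unlabeled 125D incubated 4 h at 4 °C with a defined amount of [³H]125D. Bound ligand separated from free by hydroxyapatite. RCI computed with 125D defined as 100%.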

The nature of test [5]: Effective dose for Protease sensitivity. Type of test: functional. In outline: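 In vitro translated VDR labeled with [³⁵S]methionine, incubated 20 min at room temperature with ligand (10^-7–10^-11 M), then trypsin digestion 20 min; products resolved on 14% SDS-PAGE and autoradiographed. ED50 is the ligand concentration giving 50% of the maximal level of the major trypsin-resistant fragment. Trypsin level is given as both 15 and 20 µg/mL in the text.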

Test [6] relates to LNCaP. The experiment in a line: Inhibition of colony formation assays on LNCaP cells; (NR: not reached at <= 10e -6M). Type of test: functional, cell-based. Conditions: Homo sapiens. In outline:
as §1

Consider `C=C1/C(=C\C=C2/CCC[C@]3(C)[C@@H](C(CCCC(C)(C)O)CCCC(C)(C)O)CC[C@@H]23)C[C@@H](O)C[C@@H]1O`, for which the EC50 in the test with HL-60 amounted to 0.34 nM; with MCF7, 1.2 nM; in the test on LNCaP [1], 82 nM; in test [2], 1 nM. In addition, the results for the RCI in test [3] and in test [4] were 2.5% and 38%, respectively. In test [5], the ED50 amounted to 180 nM.

As for `C=C1/C(=C\C=C2/CCC[C@]3(C)[C@@H]([C@@H](C)CCCC(C)(C)O)CC[C@@H]23)C[C@@H](O)C[C@@H]1O`, the results for the RCI in test [3] and in test [4] were 2.6% and 147%, respectively. In test [5], this compound displayed an ED50 of 0.13 nM.

In the case of `C=C1/C(=C\C=C2/CCC[C@]3(C)[C@@H]([C@H](C)CCCC(C)(C)O)CC[C@@H]23)C[C@@H](O)C[C@@H]1O`, the ED50 entry in the test with LNCaP [6] is “inactive”. Also, in test [3], the RCI stood at 100%. Further, the ED50 in test [5] stood at 5.9 nM.
